Active and inactive are the calls of the source. No cut-off for these calls is given here.
Assays:
A549 [1] = experiment: Cytotoxicity against human A549 cells assessed as effect on cell viability at 2.5 uM after 24 hrs by CCK8 assay; assay type: cell-based; details: a549, 24 h
How it was run: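 A549 cells in RPMI 1640 with 10% FBS were seeded at about 1 × 10^4 cells/well and grown 16 h, then switched to FBS-free medium for 16 h. Compound added with or without TNF-α for 24 h. Viability measured in triplicate by CCK-8 absorbance and expressed as % of the negative control.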

A549 [2] = experiment: Antiinflammatory activity in human A549 cells assessed as reduction in TNFalpha-induced IL8 production at 2.5 uM after 24 hrs by ELISA; assay type: functional, cell-based
How it was run: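 A549 cells (ATCC) grown in RPMI 1640 with 10% FBS and penicillin/streptomycin at 37 °C, 5% CO2. Seeded and grown 16 h, then held 16 h in FBS-free medium. Treated with compound with or without TNF-α for 24 h. IL-8 measured by ELISA at 450 nm and expressed as % of the TNF-α-alone control. Means ± SD of three independent experiments.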

Neutrophil elastase [3] = molecular target: T1, Neutrophil elastase (Homo sapiens, UniProt P08246); experiment: Inhibition of human neutrophil elastase using MeOSuc-AAPV-pNA as substrate measured after 30 mins by spectrometric method
T1 sequence (P08246 whole entry): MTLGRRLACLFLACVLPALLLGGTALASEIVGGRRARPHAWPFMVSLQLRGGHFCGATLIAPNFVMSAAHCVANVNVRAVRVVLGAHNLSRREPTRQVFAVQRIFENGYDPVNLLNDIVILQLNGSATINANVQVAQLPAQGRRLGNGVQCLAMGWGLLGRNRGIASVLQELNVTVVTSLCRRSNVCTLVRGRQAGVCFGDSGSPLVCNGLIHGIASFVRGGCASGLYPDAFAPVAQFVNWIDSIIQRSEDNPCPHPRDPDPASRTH

Neutrophil elastase [4] = molecular target: T1, Neutrophil elastase; experiment: Noncompetitive inhibition of human neutrophil elastase using varying levels of MeOSuc-AAPV-pNA as substrate measured after 30 mins by double-reciprocal Lineweaver-Burk plot analysis

Row | IC50 (Neutrophil elastase [3]) | Ki (Neutrophil elastase [4]) | SMILES | Activity (A549 [1]) | Activity (A549 [2])
1 | > 100 µM | – | CC(C)(O)CCCC1(C)CCc2c(cc3c(c2O)C(=O)C[C@@H](c2ccc(O)cc2)O3)O1 (some centres not stated) | Non-Toxic | Active
2 | > 100 µM | – | COc1ccc([C@@H]2CC(=O)c3c(cc4c(c3O)CCC(C)(CCCC(C)(C)O)O4)O2)cc1O (some centres not stated) | – | –
3 | 22.8 µM | 15.7 µM | CC(C)=CCC/C(C)=C/Cc1c(O)cc2c(c1O)C(=O)C[C@@H](c1ccc(O)c(O)c1)O2 [NYMPHAEOL A] | – | –
4 | 71.3 µM | – | COc1cc([C@@H]2CC(=O)c3c(cc(O)c(C/C=C(\C)CCC=C(C)C)c3O)O2)cc(OC)c1O | – | –

Second part, the molecule before the results:

Row | SMILES | IC50 (Neutrophil elastase [3]) | Ki (Neutrophil elastase [4]) | Activity (A549 [1]) | Activity (A549 [2])
5 | C=C(C)C(O)CC/C(C)=C/Cc1c(O)cc2c(c1O)C(=O)C[C@@H](c1cc(O)c(OC)c(O)c1)O2 (some centres not stated) | – | – | Non-Toxic | Active
6 | COc1cc([C@@H]2CC(=O)c3c(cc4c(c3O)CCC(C)(CCCC(C)(C)O)O4)O2)cc(OC)c1O (some centres not stated) | > 100 µM | – | – | –
7 | COc1cc([C@@H]2CC(=O)c3c(cc4c(c3O)CCC(C)(CCCC(C)(C)O)O4)O2)cc(O)c1O (some centres not stated) | – | – | Non-Toxic | Active
8 | COc1cc([C@@H]2CC(=O)c3c(cc(O)c(C/C=C(\C)CCCC(C)(C)O)c3O)O2)cc(OC)c1O | – | – | Non-Toxic | Active
9 | COc1ccc([C@@H]2CC(=O)c3c(cc(O)c(C/C=C(\C)CCCC(C)(C)O)c3O)O2)cc1O | – | – | Non-Toxic | Active
10 | O=c1cc(-c2ccc(O)cc2)oc2cc(O)cc(O)c12 [APIGENIN] | 46.1 µM | 49.9 µM | – | –
11 | CC(C)(O)CCCC1(C)CCc2c(cc3c(c2O)C(=O)[C@H](O)[C@@H](c2ccc(O)c(O)c2)O3)O1 (some centres not stated) | – | – | Non-Toxic | Active
12 | O=c1cc(-c2ccc(O)c(O)c2)oc2cc(O)cc(O)c12 [LUTEOLIN] | 12.7 µM | 10.1 µM | – | –

— ChEMBL document CHEMBL4130463, “Potential Anti-inflammatory Effects of the Fruits of Paulownia tomentosa” (J Nat Prod, 2017)
